Measurements gathered from unrelated publications.
BACE1: Beta-secretase 1 (BACE1, Homo sapiens, UniProt P56817)
Transmembrane protease serine 6: Transmembrane protease serine 6 (Homo sapiens, UniProt Q8IU80)
EGFR: Epidermal growth factor receptor (EGFR, Homo sapiens, UniProt P00533)
AVPR2: Vasopressin V2 receptor (AVPR2, Homo sapiens, UniProt P30518)
NPY1R: Neuropeptide Y receptor type 1 (NPY1R, Homo sapiens, UniProt P25929)
AGTR1: Type-1 angiotensin II receptor (AGTR1, Homo sapiens, UniProt P30556)

Compound | target | test | setting | inhibition [%]
Cc1ncc(C)n2nc(/C=C/c3nc(N4CCCC4)cc(N4CCOCC4)n3)nc12 | BACE1 | enzyme activity, inhibitor | 10 µM | 4
CC(C)C[C@H](NC(=O)[C@H](Cc1ccccc1)NC(=O)c1cnccn1)B(O)O | Neutrophil elastase (ELANE, Homo sapiens, UniProt P08246) | enzyme activity, inhibitor | 33 µM | 36.1
C[C@@H]1CCCN1CCCCOc1ccc2occc(=O)c2c1 | Transmembrane protease serine 6 | enzyme activity, inhibitor, fluorescence | 10 µM | 10
C#Cc1n[nH]c2c(-c3cn(C(C)c4ccccn4)c(=O)[nH]c3=O)cc(F)cc12 (centres unmarked) | EGFR | enzyme activity, inhibitor | 1 µM | -3.8
c1ccc(C(NCCNC(c2ccccc2)c2ccccc2)c2ccccc2)cc1 | AVPR2 | cell-free assay | 10 µM | 29
Cn1cc(-c2cccc(N3CCc4c(sc5c4CC(C)(C)C5)C3=O)c2CO)cc(Nc2ccncn2)c1=O | SRSF protein kinase 3 (SRPK3, Homo sapiens, UniProt Q9UPE1) | enzyme activity, inhibitor | 1 µM | 9
O=c1ccoc2ccc(OCCCCN3CCCCC3)cc12 | Transmembrane protease serine 6 | enzyme activity, inhibitor, fluorescence | 10 µM | 12
Cn1cc(-c2cc(F)cc(N3CCn4c(cc5c4CCCC5)C3=O)c2CO)cc(Nc2ccc(N3CCN(C4COC4)CC3)cn2)c1=O | Serine/threonine-protein kinase mTOR (MTOR, Homo sapiens, UniProt P42345) | enzyme activity, inhibitor | 0.1 µM | 2
CCN(CC)CCCC[C@H](NC(=O)[C@H](CC(C)C)NC(=O)[C@H](C)NC(=O)[C@H](Cc1ccccc1)NC(=O)c1ccc(C(C)(C)C)cc1)C(=O)N[C@@H](CO)C(=O)OC | NPY1R | ligand displacement, radioligand | 10 µM | -20
CN(CCN1CCC(OC(=O)Nc2ccccc2-c2ccccc2)CC1)C(=O)c1ccc(CN2CCC(C(N)=O)CC2)cc1 | AGTR1 | ligand displacement, radioligand | 1 µM | 3
COCc1c(-c2cc3cc(C)cc(OC)c3s2)c2c(N)ncnn2c1CN1CCNC(=O)C1 | AGTR1 | ligand displacement, radioligand | 10 µM | 9
OC[C@@]12C[C@@H]1[C@@H](n1cnc3c(NC(C4CCCC4)C4CCCC4)nc(Cl)cc31)[C@H](O)[C@@H]2O | Adenosine receptor A3 (ADORA3, Homo sapiens, UniProt P0DMS8) | ligand displacement, radioligand | 10 µM | 35
CCCCCCCCCCCC(=O)OC[C@@H](COP(=O)(O)OCCNC(=O)c1ccc(Cn2c(=O)[nH]c3c(N)nc(OCCOC)nc32)cc1)OC(=O)CCCCCCCCCCC | NPY1R | ligand displacement, radioligand | 10 µM | 11
COc1ccc(S(=O)(=O)N2CCCCC2)cc1C | AGTR1 | ligand displacement, radioligand | 10 µM | < 30
C#Cc1n[nH]c2c(-c3cn([C@@H](C)c4ccccc4)c(=O)[nH]c3=O)cc(F)cc12 | EGFR | enzyme activity, inhibitor | 0.1 µM | 0.9
Cc1ccc2nc(N3C(=O)C(O)=C(C(=O)OC(C)(C)C)C3c3ccc(-c4ccc(Cl)cc4)o3)sc2c1 (centres unmarked) | UDP-N-acetylenolpyruvoylglucosamine reductase (murB, Escherichia coli K-12, UniProt P08373) | enzyme activity, inhibitor | 20 µM | 46
C[C@H](C(=O)N[C@H]1COc2ccccc2[C@@H]1S(C)(=O)=O)c1ccc(F)cc1 | AVPR2 | cell-free assay | 10 µM | 3
CN1CCN(CCOc2ccc3occc(=O)c3c2)CC1 | Transmembrane protease serine 6 | enzyme activity, inhibitor, fluorescence | 10 µM | 6
CC(C)CC(CC(=O)NO)N=[N+]=[N-] (centres unmarked) | Endoplasmic reticulum aminopeptidase 2 (ERAP2, Homo sapiens, UniProt Q6P179) | enzyme activity, inhibitor, fluorescence | 300 µM | 21
O=C(Nc1cccnn1)N1CCN([C@@H]2CCOc3cc(C(F)(F)F)ccc32)CC1 | BACE1 | enzyme activity, inhibitor | 20 µM | 3
